From PubChem BioAssay
RGS4 pot: RGS4 potentiation or activation | actives 0.92% (n = 310,000) | B-score at 10 µM | HEK293 M3R/inducible RGS4, carbachol calcium flux Fluo4; hits give low values;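 active means B-score of the integrated calcium signal more than 4 SD below the library mean, with starting fluorescence not abnormally high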;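 further: negative B-score means reduced calcium response which marks RGS4 activation or potentiation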
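System: HEK293 FlpIn-TREx cells, stable M3R, doxycycline-inducible RGS4. Timing: overnight RGS4 induction, 30 min dye load 37 °C, 20 min compound RT. Also added: carbachol, ECmax concentration. Measured by: Fluo4 fluorescence kinetic imaging of calcium. Evaluation: integrated calcium ratio converted to B score.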
RGS4 inh: inhibitors of human RGS4; AID 463165; B-score at 10 µM; actives 0.45% (n = 310,000); P49798; HEK293 M3R/RGS4 inducible, Fluo-4 calcium flux; hits give high values; triggered by carbachol at its EC20;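 active means B-score, a plate-corrected calcium signal, over three deviations above library mean, with baseline fluorescence within five deviations of library mean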;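 further: RGS4 expression induced by doxycycline in cells with stable M3 receptor; B-score is computed from the integrated fluorescence ratio over baseline after carbachol; higher B-score means a larger calcium signal and so more RGS4 inhibition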
Target sequence (P49798 whole entry, looked up): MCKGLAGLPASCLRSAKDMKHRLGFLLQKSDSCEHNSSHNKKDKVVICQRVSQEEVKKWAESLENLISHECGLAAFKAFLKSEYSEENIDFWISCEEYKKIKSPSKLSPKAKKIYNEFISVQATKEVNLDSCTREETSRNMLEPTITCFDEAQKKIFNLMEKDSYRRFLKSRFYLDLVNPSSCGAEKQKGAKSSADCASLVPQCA
MrgX1 ag: human MrgX1 receptor agonism, primary screen; actives 0.44% (n = 310,000); MrgX1-HEK293 cells, Fluo-4 calcium fluorescence, agonist mode; hits give high values; B-score at 10 µM;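 active means calcium response B-score plate-corrected fluorescence ratio at least 3 library SD, with starting fluorescence B-score inside 5 SD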
Target sequence (Q96LB2 whole entry, looked up): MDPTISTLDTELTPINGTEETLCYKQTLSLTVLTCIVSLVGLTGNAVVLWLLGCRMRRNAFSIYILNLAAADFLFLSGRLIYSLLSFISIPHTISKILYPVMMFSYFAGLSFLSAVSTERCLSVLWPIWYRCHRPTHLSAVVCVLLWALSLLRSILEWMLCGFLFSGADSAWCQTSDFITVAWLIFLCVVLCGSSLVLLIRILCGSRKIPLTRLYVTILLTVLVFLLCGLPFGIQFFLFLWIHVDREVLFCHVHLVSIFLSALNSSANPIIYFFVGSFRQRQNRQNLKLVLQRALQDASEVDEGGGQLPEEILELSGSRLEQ
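Material: MrgX1-expressing HEK293 cells; input: 15,000 cells per well; doses: test compound given as first of three sequential additions; schedule: overnight plating before 1 h dye loading; technique: Fluo-4 NW calcium-flux fluorescence, kinetic read; evaluation: baseline-normalised fluorescence change ratio, B-scored; control set: plate-wise positive and negative controls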
MrgX1 PAM: human MrgX1 positive allosteric modulation, primary screen. MrgX1-HEK293, Fluo-4 calcium flux, FDSS; hits give high values. B-score at 10 µM. actives 0.63% (n = 310,000);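 active means plate-corrected calcium response at least 3 library SD above typical, normal starting fluorescence, not activating the receptor alone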;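 further: compound read alongside a low EC10 to EC30 dose of BAM8-22 agonist; peak minus trough fluorescence over baseline measured at the second addition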
MrgX1 antagonist: human MrgX1 receptor antagonism, primary screen; AID 588676; actives 1.3% (n = 310,000); Q96LB2; B-score at 10 µM; MRGX1-HEK293 calcium flux, Fluo-4, BAM8-22 antagonism; hits give low values;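 active means calcium-response B-score plate-corrected more than 3 library SD below zero, starting fluorescence within 5 deviations, no agonist response on first addition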;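 further: peak minus trough fluorescence over baseline after final BAM8-22 challenge near maximal dose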
MrgX1 ant reconf: human MrgX1 receptor antagonism, re-confirmation screen; shares compounds with MrgX1 antagonist; remaining BAM8-22 calcium response % of control (hits give low values), % at 10 µM; actives 19% (n = 2,300); MrgX1-HEK293, BAM8-22 calcium flux, Fluo-4; hits give low values;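 active means remaining agonist calcium response no higher than 100% minus 3 SD of agonist-only control wells, with starting fluorescence near control levels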;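 further: agonist BAM8-22 given at a near maximal EC90 to ECmax level; peak minus minimum fluorescence divided by baseline after agonist addition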
HEK293 Ca flux: activity in parental HEK293 cells lacking MrgX1; shares compounds with MrgX1 antagonist; Fluo-4 calcium fluorescence, FDSS; fluorescence ratio F(max-min)/F0 at 10 µM; actives 2% (n = 4,000);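 active means duplicate-averaged calcium fluorescence ratio at least three times the standard deviation of buffer wells, a nonspecific response in parental cells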
HEK293 Ca counter: MrgX1 allosteric activator counter-screen hit in parental HEK293 cells; parental HEK293 calcium flux, Fluo-4 fluorescence ratio; hits give high values; actives 0.4% (n = 4,000); AID 624114; shares compounds with MrgX1 antagonist; fluorescence ratio F(max-min)/F0 at 10 µM;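 active means calcium fluorescence ratio, averaged over duplicates, at least 3 SD of the buffer-well ratio, meaning a nonspecific response in receptor-free cells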;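 further: untransfected parental HEK293 lacking MrgX1 used as counterscreen for MrgX1 allosteric activators; fluorescence change taken during the second addition on a kinetic imager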
HEK293 Ca cntr2: counter-screen for MrgX1 activators: effect in parental HEK293 cells | AID 624115 | shares compounds with MrgX1 antagonist | fluorescence ratio F(max-min)/F0 at 10 µM | Fluo-4 calcium fluorescence (FDSS); hits give high values | actives 8.7% (n = 4,000);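 active means calcium fluorescence ratio at least three times the spread of buffer wells, meaning a non-specific response in parental cells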
Of the large screens only hits and unclear results are named; the others gave an inactive call (follow-up assays come after a bar, where shown). Only some compounds are listed: those with a hit (about 3.5% of all), similar ones and a draw of the others.

CC(=O)Nc1ccc(S(=O)(=O)Nc2cc(C)c(-n3nc4ccccc4n3)cc2O)cc1	MrgX1 antagonist -5.2 | MrgX1 ant reconf inactive | HEK293 Ca flux inactive | HEK293 Ca counter inactive | HEK293 Ca cntr2 inactive
CC(C)Oc1ccc(C(=O)N2CCCc3ccccc32)cc1	MrgX1 antagonist -6.3 | MrgX1 ant reconf inactive | HEK293 Ca flux inactive | HEK293 Ca counter inactive | HEK293 Ca cntr2 inactive
Cc1ccc(C(=O)NC(=S)Nc2ccccc2N2CCCC2)cc1[N+](=O)[O-]	MrgX1 antagonist -23 | MrgX1 ant reconf inactive | HEK293 Ca flux inactive | HEK293 Ca counter inactive | HEK293 Ca cntr2 inactive
C#CCOCCOCCOCCNc1nc(N2CCOCC2)nc(N2CCN(C(=O)CCCCCCCCCCNC(=O)[C@H]([C@@H](C)CC)n3cc(CCCCN=C(N)N)nn3)CC2)n1	none (no result: RGS4 pot, RGS4 inh)
Cc1ccc(OCCN2C(=O)NC3(CCc4ccccc4C3)C2=O)cc1 (stereo not drawn)	none
CC1(C)C(C=C(Cl)Cl)C1C(=O)Nc1ccc([N+](=O)[O-])cc1 (stereo not drawn)	none (no result: RGS4 pot, RGS4 inh)
Cc1cc(C(=O)NNC(=O)/C=C/c2ccccc2Cl)c(C)o1	MrgX1 antagonist -15 | MrgX1 ant reconf inactive | HEK293 Ca flux inactive | HEK293 Ca counter inactive | HEK293 Ca cntr2 inactive
COc1ccccc1N1CCN(C(=O)C2CCCO2)CC1 (stereo not drawn)	MrgX1 antagonist -8.2 | MrgX1 ant reconf inactive | HEK293 Ca flux inactive | HEK293 Ca counter inactive | HEK293 Ca cntr2 inactive
CC1CN(C(=O)c2ccc(COCC(F)(F)F)o2)CC(C)O1 (stereo not drawn)	none
CCCN1C2CCCC1CC(NC(=S)Nc1cc(C)cc(C)c1)C2 (stereo not drawn)	MrgX1 antagonist -6 | MrgX1 ant reconf inactive | HEK293 Ca flux inactive | HEK293 Ca counter inactive | HEK293 Ca cntr2 inactive
Cc1ccc(=O)n(C(C(=O)NCc2ccco2)C(=O)c2ccc(F)cc2)c1 (stereo not drawn)	none
O=C(CSc1ccccn1)Nc1nc2ccccc2s1	MrgX1 antagonist -7.6 | MrgX1 ant reconf 85% | HEK293 Ca flux inactive | HEK293 Ca counter inactive | HEK293 Ca cntr2 inactive
COc1cccc(CC(NC(C)=O)C(=O)NC2CCN(C(=O)Nc3ccc(C)cc3)CC2)c1 (stereo not drawn)	none (no result: MrgX1 ag, MrgX1 PAM, MrgX1 antagonist)
CC(C)c1ccc(C(=O)NCCCN2CCOCC2)cc1	none
CC(=O)Oc1ccc(C(=O)Nc2cccc(C(=O)Nc3ccccc3C(=O)O)c2)cc1	none
COc1ccc(Cc2cnc(N)s2)cc1	MrgX1 antagonist -12 | MrgX1 ant reconf 79% | HEK293 Ca flux inactive | HEK293 Ca counter inactive | HEK293 Ca cntr2 inactive
O=C(CCCOc1ccc(Cl)cc1Cl)N1CCN(c2ccccn2)CC1	MrgX1 antagonist -5.2 | MrgX1 ant reconf inactive | HEK293 Ca flux inactive | HEK293 Ca counter inactive | HEK293 Ca cntr2 inactive
CCN1CCN(c2nc3c(c(=O)[nH]c(=O)n3C)n2CCSc2nc3ccccc3s2)CC1	MrgX1 antagonist -6.3 | MrgX1 ant reconf inactive | HEK293 Ca flux inactive | HEK293 Ca counter inactive | HEK293 Ca cntr2 inactive
CN(C)C(CNC(=S)Nc1cccc(Cl)c1)c1ccccc1 (stereo not drawn)	none
Cc1ccc2occ(/C=N/NC(=O)c3ccc(O)cc3)c(=O)c2c1	none
Cc1cc(NC(=O)CSc2nc(=O)n(CCCN(C)C)c3c2CCCC3)no1	none
CCC1CCCCN1CCCNC(=O)c1cn(CC)c2ccc(S(=O)(=O)N(C)C3CCCCC3)cc2c1=O (stereo not drawn)	none
CC1(C)CC(=O)C(=Cc2cn(CCC#N)nc2-c2ccc(Cl)cc2)C(=O)C1	none
O=C(Oc1cccc(-n2cnnn2)c1)c1ccco1	MrgX1 antagonist -6.5 | MrgX1 ant reconf 79% | HEK293 Ca flux inactive | HEK293 Ca counter inactive | HEK293 Ca cntr2 inactive
